Data reported in ChEMBL document CHEMBL2417509, “Synthesis and biological evaluation of prodigiosene conjugates of porphyrin, estrone and 4-hydroxytamoxifen” (2013).
Active and inactive are the calls of the source. The rule behind the calls is not given here.

What was measured:
[1] = tested on: NCI-H322M; experiment: Cytotoxicity against human NCI-H322M cells after 2 days by sulforhodamine B assay; type: functional; conditions: 48 h
Summary of the method: (§1)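 NCI60 multi-dose screen, 59 human tumour lines available. Cells exposed to compound across a 5-log mol/L concentration range for 2 days, then fixed and stained with sulphorhodamine B, optical density read. Growth inhibition calculated against time-zero control and untreated cells. GI50 derived from the dose series, average of two replicates.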

[2] = tested on: SF-295; experiment: Cytotoxicity against human SF295 cells after 2 days by sulforhodamine B assay; type: functional; conditions: SF-295, 48 h; summary of the method: as §1
[3] = tested on: A549; experiment: Cytotoxicity against human A549/ATCC cells after 2 days by sulforhodamine B assay; type: functional; conditions: A549, 48 h; summary of the method: as §1
[4] = tested on: NCI-H522; experiment: Cytotoxicity against human NCI-H522 cells after 2 days by sulforhodamine B assay; type: functional; conditions: NCI-H522, 48 h; summary of the method: as §1
[5] = tested on: MCF7; experiment: Cytotoxicity against human ER positive MCF7 cells assessed as cell viability at 1 uM after 72 hrs by MTT assay; type: functional, cell-based
Summary of the method: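 Lines kept in DMEM with 10% fetal bovine serum and 1% penicillin/streptomycin at 37 °C, 5% CO2. Compound applied at 1 µM for 72 h, then standard MTT reduction read-out. Viability given as mean percentage of formazan formed by treated cells relative to mock-treated cells (0.1% DMSO). Run in quadruplicate, standard error, Student's t-test.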

[6] = tested on: SF-539; experiment: Cytotoxicity against human SF539 cells after 2 days by sulforhodamine B assay; type: functional; conditions: SF-539, 48 h; summary of the method: as §1
[7] = tested on: MDA-MB-468; experiment: Cytotoxicity against human MDA-MB-468 cells after 2 days by sulforhodamine B assay; type: functional; conditions: MDA-MB-468, 48 h; summary of the method: as §1
[8] = tested on: HCT-116; experiment: Cytotoxicity against human HCT116 cells after 2 days by sulforhodamine B assay; type: functional; conditions: HCT-116, 48 h; summary of the method: as §1
[9] = tested on: SN12C; experiment: Cytotoxicity against human SN12C cells after 2 days by sulforhodamine B assay; type: functional; conditions: 48 h; summary of the method: as §1
[10] = tested on: U-251; experiment: Cytotoxicity against human U251 cells after 2 days by sulforhodamine B assay; type: functional; conditions: U-251, 48 h
Summary of the method: (§2)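 NCI DTP NCI60 multi-dose screen (59 human tumour lines available). Cells exposed to compound over a 5-log mol/L concentration range for 2 days, then fixed and stained with sulphorhodamine B, with optical density read. Growth inhibition calculated relative to time-zero cells and untreated cells, giving GI50 (half-maximal growth inhibition concentration). Average of two replicates.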

[11] = tested on: SF-268; experiment: Cytotoxicity against human SF268 cells after 2 days by sulforhodamine B assay; type: functional; conditions: SF-268, 48 h; summary of the method: as §1
[12] = tested on: HT-29; experiment: Cytotoxicity against human HT-29 cells after 2 days by sulforhodamine B assay; type: functional; conditions: HT-29, 48 h; summary of the method: as §1
[13] = tested on: T47D; experiment: Cytotoxicity against human T47D cells after 2 days by sulforhodamine B assay; type: functional; conditions: 48 h; summary of the method: as §2
[14] = tested on: M14; experiment: Cytotoxicity against human M14 cells after 2 days by sulforhodamine B assay; type: functional; conditions: M14, 48 h; summary of the method: as §1
[15] = tested on: HOP-92; experiment: Cytotoxicity against human HOP92 cells after 2 days by sulforhodamine B assay; type: functional; conditions: HOP-92, 48 h; summary of the method: as §1
[16] = tested on: OVCAR-4; experiment: Cytotoxicity against human OVCAR4 cells after 2 days by sulforhodamine B assay; type: functional; summary of the method: as §1
[17] = tested on: NCI-H460; experiment: Cytotoxicity against human NCI-H460 cells after 2 days by sulforhodamine B assay; type: functional; conditions: NCI-H460, 48 h; summary of the method: as §1
[18] = tested on: MOLT-4; experiment: Cytotoxicity against human MOLT4 cells after 2 days by sulforhodamine B assay; type: functional; conditions: MOLT-4, 48 h; summary of the method: as §1
[19] = tested on: SNB-19; experiment: Cytotoxicity against human SNB19 cells after 2 days by sulforhodamine B assay; type: functional; conditions: SNB-19, 48 h; summary of the method: as §2
[20] = tested on: LOX IMVI; experiment: Cytotoxicity against human LOXIMVI cells after 2 days by sulforhodamine B assay; type: functional; conditions: 48 h; summary of the method: as §1
[21] = tested on: OVCAR-5; experiment: Cytotoxicity against human OVCAR5 cells after 2 days by sulforhodamine B assay; type: functional; conditions: OVCAR-5, 48 h; summary of the method: as §1
[22] = tested on: NCI-H23; experiment: Cytotoxicity against human NCI-H23 cells after 2 days by sulforhodamine B assay; type: functional; conditions: NCI-H23, 48 h; summary of the method: as §1
[23] = tested on: SK-OV-3; experiment: Cytotoxicity against human SKOV3 cells after 2 days by sulforhodamine B assay; type: functional; conditions: SK-OV-3, 48 h; summary of the method: as §1
[24] = tested on: DU-145; experiment: Cytotoxicity against human DU145 cells after 2 days by sulforhodamine B assay; type: functional; conditions: DU-145, 48 h; summary of the method: as §1
[25] = tested on: A498; experiment: Cytotoxicity against human A498 cells after 2 days by sulforhodamine B assay; type: functional; conditions: A498, 48 h; summary of the method: as §1
[26] = tested on: CAKI-1; experiment: Cytotoxicity against human CAKI-1 cells after 2 days by sulforhodamine B assay; type: functional; conditions: CAKI-1, 48 h; summary of the method: as §1
[27] = tested on: 786-0; experiment: Cytotoxicity against human 786-0 cells after 2 days by sulforhodamine B assay; type: functional; conditions: 786-0, 48 h; summary of the method: as §1
[28] = tested on: TK-10; experiment: Cytotoxicity against human TK10 cells after 2 days by sulforhodamine B assay; type: functional; conditions: TK-10, 48 h; summary of the method: as §2
[29] = Cytotoxicity against human NCI-ADR-RES cells after 2 days by sulforhodamine B assay; type: functional; conditions: 48 h; summary of the method: as §1
[30] = tested on: MDA-MB-435; experiment: Cytotoxicity against human MDA-MB-435 cells after 2 days by sulforhodamine B assay; type: functional; conditions: MDA-MB-435, 48 h; summary of the method: as §1
[31] = read-out: LC50 (the source's name)

## CC/C(=C(/c1ccc(OCCN(C)C)cc1)c1ccc(OC(=O)CCCCCCCCC(=O)C2=C(C)/C(=C/c3[nH]c(-c4ccc[nH]4)cc3OC)N=C2C)cc1)c1ccccc1
[1]
  GI50: > 100 µM
  LC50 (concentration killing 50% of cells): > 100 µM
  TGI: > 100 µM
[2]
  GI50: 10.7 µM
  LC50: > 100 µM
  TGI: 61.7 µM
[3]
  GI50: 4.17 µM
  LC50 (concentration giving 50% net cell kill): > 100 µM
  TGI: > 100 µM
[4]
  GI50: 21.4 µM
  LC50: > 100 µM
  TGI: > 100 µM
[5]
  Activity: inactive
[6]
  GI50: 12 µM
  LC50: > 100 µM
  TGI: 50.1 µM
[7]
  GI50: 3.63 µM
  LC50: > 100 µM
  TGI: > 100 µM
[8]
  GI50: 3.39 µM
  LC50 (concentration killing 50% of cells vs time zero): > 100 µM
  TGI: 21.9 µM
[9]
  GI50: 7.59 µM
  TGI: > 100 µM
[9]; [31]
  CC50: > 100 µM
[10]
  GI50: 6.61 µM
  LC50: > 100 µM
  TGI: > 100 µM
[11]
  GI50: 6.61 µM
  LC50 (concentration killing 50% of cells): > 100 µM
  TGI: > 100 µM
[12]
  GI50: 5.13 µM
  LC50: > 100 µM
  TGI: > 100 µM
[13]
  GI50: 3.55 µM
  LC50 (concentration killing 50% of cells): > 100 µM
  TGI: > 100 µM
[14]
  GI50: 2.14 µM
  TGI: 4.47 µM
[14]; [31]
  CC50: 9.33 µM
[15]
  GI50: 1.95 µM
[15]; [31]
  CC50: > 100 µM
[16]
  Activity: inactive
[16]; OVCAR-4, 48 h
  LC50 (concentration killing 50% of cells): > 100 µM
  TGI: > 100 µM
[17]
  GI50: 4.27 µM
  LC50: > 100 µM
  TGI: > 100 µM
[18]
  GI50: 5.13 µM
  TGI: > 100 µM
[18]; [31]
  CC50: > 100 µM
[19]
  GI50: 6.31 µM
  TGI: > 100 µM
[19]; [31]
  CC50: > 100 µM
[20]
  GI50: 2.34 µM
  LC50: 27.5 µM
  TGI: 5.89 µM
[21]
  GI50: > 100 µM
  LC50: > 100 µM
  TGI: > 100 µM
[22]
  GI50: 47.9 µM
  LC50 (concentration killing 50% of cells): > 100 µM
  TGI: > 100 µM
[23]
  GI50: > 100 µM
  LC50 (concentration killing 50% of starting cells): > 100 µM
  TGI: > 100 µM
[24]
  GI50: 8.13 µM
  LC50 (concentration killing 50% of starting cells): > 100 µM
  TGI: > 100 µM
[25]
  GI50: 15.1 µM
  LC50: > 100 µM
  TGI: 72.4 µM
[26]
  GI50: 6.92 µM
  LC50 (concentration killing 50% of the cells present at time zero): > 100 µM
  TGI: > 100 µM
[27]
  GI50: 5.25 µM
  LC50 (concentration killing 50% of cells): > 100 µM
  TGI: > 100 µM
[28]
  GI50: 20.9 µM
  LC50: > 100 µM
  TGI: > 100 µM
[29]
  GI50: 31.6 µM
  TGI: > 100 µM
[29]; [31]
  CC50: > 100 µM
[30]
  GI50: 4.57 µM
  TGI: > 100 µM
[30]; [31]
  CC50: > 100 µM
